Calls of active or inactive are those of the source.
Legend:
[1] = Sodium salt excretion in conscious rat at the dose of 0.3 mg/kg expressed as urinary excretion in treated rats/urinary excretion in control rats; type: ADME, organism-based, Urine; set-up: dose 0.3 mg/kg; conditions: in vivo
Method in brief: (§1)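 Male rats (~160 g) fasted 24 h, water withheld 1.5 h; oral gavage of compound (0.3-100 mg/kg) in 25 mL/kg saline with 0.5% carboxymethylcellulose; 5 h urine collection in metabolism cages. Urine volume, Na+ and K+ (flame photometry) expressed as treated/control excretion ratio.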

Rattus norvegicus [2] = assay: Inhibition of RPAR administered perorally at 25 mg/kg dose; type: functional; conditions: route oral
Method in brief: (§2)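 Male Wistar rats (180-200 g), 5-10/group, dosed orally (water with Tween-80 suspension) 1 h before iv sensitization with 1 mg bovine serum albumin; 24-h fasted. 60 min later subplantar challenge with 200 µg anti-BSA in left hindpaw. Paw swelling by mercury displacement plethysmography at 2 h post-challenge.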

Rattus norvegicus [3] = assay: Blood pressure change in rats after oral administration of 50 mg/kg dose after 24 hours; type: functional
Method in brief: (§3)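 Restrained female Sprague–Dawley rats with indwelling aortic cannulas exteriorized at the nape; direct arterial pressure via transducer, mean pressure by electrical integration of phasic pressure. Readings before and 4 and 24 h after oral dosing (carboxymethylcellulose suspension, 10 mL/kg). Value is change in mean arterial pressure, averaged over two animals.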

[4] = Sodium salt excretion in conscious rat at the dose of 100 mg/kg expressed as urinary excretion in treated rats/urinary excretion in control rats; type: ADME, organism-based, Urine; set-up: dose 100 mg/kg; conditions: in vivo; method in brief: as §1
Rattus norvegicus [5] = assay: Inhibition of RPAR administered perorally at 50 mg/kg dose; type: functional; conditions: route oral; method in brief: as §2
Rattus norvegicus [6] = assay: Compound was tested for urinary volume excretion in conscious rat at the dose of 10 mg/kg expressed as urinary excretion in treated rats/urinary excretion in control rats; type: ADME, organism-based, Urine; set-up: dose 10 mg/kg; conditions: in vivo; method in brief: as §1
Rattus norvegicus [7] = assay: Compound was tested for urinary volume excretion in conscious rat at the dose of 3.0 mg/kg expressed as urinary excretion in treated rats/urinary excretion in control rats; type: ADME, organism-based, Urine; set-up: dose 3 mg/kg; conditions: in vivo; method in brief: as §1
Rattus norvegicus [8] = assay: Inhibition of RPAR administered perorally at 100 mg/kg dose; type: functional; conditions: route oral; method in brief: as §2
Rattus norvegicus [9] = assay: Compound was tested for urinary volume excretion in conscious rat at the dose of 0.3 mg/kg expressed as urinary excretion in treated rats/urinary excretion in control rats; type: ADME, organism-based, Urine; set-up: dose 0.3 mg/kg; conditions: in vivo; method in brief: as §1
[10] = Sodium salt excretion in conscious rat at the dose of 10 mg/kg expressed as urinary excretion in treated rats/urinary excretion in control rats; type: ADME, organism-based, Urine; set-up: dose 10 mg/kg; conditions: in vivo; method in brief: as §1
[11] = Potassium salt excretion in conscious rat at the dose of 30 mg/kg expressed as urinary excretion in treated rats/urinary excretion in control rats; type: ADME, organism-based, Urine; set-up: dose 30 mg/kg; conditions: in vivo; method in brief: as §1
[12] = Sodium salt excretion in conscious rat at the dose of 30 mg/kg expressed as urinary excretion in treated rats/urinary excretion in control rats; type: ADME, organism-based, Urine; set-up: dose 30 mg/kg; conditions: in vivo; method in brief: as §1
Rattus norvegicus [13] = assay: Compound was tested for urinary volume excretion in conscious rat at the dose of 1.0 mg/kg expressed as urinary excretion in treated rats/urinary excretion in control rats; type: ADME, organism-based, Urine; set-up: dose 1 mg/kg; conditions: in vivo; method in brief: as §1
Rattus norvegicus [14] = assay: Compound was tested for urinary volume excretion in conscious rat at the dose of 100 mg/kg expressed as urinary excretion in treated rats/urinary excretion in control rats; type: ADME, organism-based, Urine; set-up: dose 100 mg/kg; conditions: in vivo; method in brief: as §1
Rattus norvegicus [15] = species on record: Rattus norvegicus; assay: Diuretic activity in rats; type: functional, Urine
Method in brief: (§4)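 Male rats (~160 g) fasted 24 h, water withheld 1.5 h, both withheld during test. Gavage 25 mL/kg 0.9% saline with 0.5% carboxymethylcellulose containing compound at 40 mg/kg; urine collected 5 h in metabolism cages. Two-stage test, T/C urine volume per stage; active if product of stage T/Cs ≥3.34.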

[16] = Sodium salt excretion in conscious rat at the dose of 3.0 mg/kg expressed as urinary excretion in treated rats/urinary excretion in control rats; type: ADME, organism-based, Urine; set-up: dose 3 mg/kg; conditions: in vivo; method in brief: as §1
[17] = Potassium salt excretion in conscious rat at the dose of 1.0 mg/kg expressed as urinary excretion in treated rats/urinary excretion in control rats; type: ADME, organism-based, Urine; set-up: dose 1 mg/kg; conditions: in vivo; method in brief: as §1
[18] = Potassium salt excretion in conscious rat at the dose of 10 mg/kg expressed as urinary excretion in treated rats/urinary excretion in control rats; type: ADME, organism-based, Urine; set-up: dose 10 mg/kg; conditions: in vivo; method in brief: as §1
[19] = Sodium salt excretion in conscious rat at the dose of 1.0 mg/kg expressed as urinary excretion in treated rats/urinary excretion in control rats; type: ADME, organism-based, Urine; set-up: dose 1 mg/kg; conditions: in vivo; method in brief: as §1
[20] = Potassium salt excretion in conscious rat at the dose of 100 mg/kg expressed as urinary excretion in treated rats/urinary excretion in control rats; type: ADME, organism-based, Urine; set-up: dose 100 mg/kg; conditions: in vivo; method in brief: as §1
Rattus norvegicus [21] = assay: Compound was tested for urinary volume excretion in conscious rat at the dose of 30 mg/kg expressed as urinary excretion in treated rats/urinary excretion in control rats; type: ADME, organism-based, Urine; set-up: dose 30 mg/kg; conditions: in vivo; method in brief: as §1
[22] = Potassium salt excretion in conscious rat at the dose of 3.0 mg/kg expressed as urinary excretion in treated rats/urinary excretion in control rats; type: ADME, organism-based, Urine; set-up: dose 3 mg/kg; conditions: in vivo; method in brief: as §1
Rattus norvegicus [23] = assay: Blood pressure change in rats after oral administration of 50 mg/kg dose after 4 hours; type: functional; method in brief: as §3
[24] = Potassium salt excretion in conscious rat at the dose of 0.3 mg/kg expressed as urinary excretion in treated rats/urinary excretion in control rats; type: ADME, organism-based, Urine; set-up: dose 0.3 mg/kg; conditions: in vivo; method in brief: as §1
Rattus norvegicus [25] = assay: Compound was tested for inhibition of RPAR administered perorally at 100 mg/kg dose; type: functional; conditions: route oral; method in brief: as §2
Rattus norvegicus [26] = assay: Compound was tested for inhibition of RPAR administered perorally at 25 mg/kg dose; type: functional; conditions: route oral; method in brief: as §2
Rattus norvegicus [27] = assay: Compound was tested for inhibition of RPAR administered perorally at 50 mg/kg dose; type: functional; conditions: route oral; method in brief: as §2
Rattus norvegicus [28] = assay: Compound was tested for blood pressure change in rats after oral administration of 50 mg/kg dose after 24 hours; type: functional; method in brief: as §3
Rattus norvegicus [29] = assay: Compound was tested for blood pressure change in rats after oral administration of 50 mg/kg dose after 4 hours; type: functional; method in brief: as §3
Rattus norvegicus [30] = species on record: Rattus norvegicus; assay: Compound was tested for diuretic activity in rats; I=Inactive; type: functional, organism-based; conditions: Urine; method in brief: as §4
Rattus norvegicus [31] = assay: Compound was tested for inhibition of RPAR administered perorally at 25 mg/kg dose; I=Inactive; type: functional, organism-based; set-up: dose 25 mg/kg; method in brief: as §2

| SMILES | Na+ excretion [1] | MABP change (Rattus norvegicus [3]) [mmHg] | Na+ excretion [4] | Urinary volume (Rattus norvegicus [6]) | Urinary volume (Rattus norvegicus [7]) | Urinary volume (Rattus norvegicus [9]) | Na+ excretion [10] | K+ excretion [11] | Na+ excretion [12] | Urinary volume (Rattus norvegicus [13]) | Urinary volume (Rattus norvegicus [14]) | Diuretic activity (Rattus norvegicus [15]) | Na+ excretion [16] | K+ excretion [17] | K+ excretion [18] | Na+ excretion [19] | K+ excretion [20] | Urinary volume (Rattus norvegicus [21]) | K+ excretion [22] | K+ excretion [24] | other results |
| --- | --- | --- | --- | --- | --- | --- | --- | --- | --- | --- | --- | --- | --- | --- | --- | --- | --- | --- | --- | --- | --- |
| Nc1nc(=O)c(Br)c(-c2ccccc2)[nH]1 [BROPIRIMINE] | 1.1 | -22 | 2.8 | 2.5 | 1.3 | 1.1 | 2.3 | 1.5 | 2.9 | 1.2 | 2.7 | 7.41 | 1.5 | 1 | 1.3 | 1.3 | 1.3 | 2.6 | 1.1 | 1.1 | inhibition in vivo at 25 mg/kg (Rattus norvegicus [2]): 13%; inhibition in vivo at 50 mg/kg (Rattus norvegicus [5]): 31%; inhibition in vivo at 100 mg/kg (Rattus norvegicus [8]): 44%; MABP change (Rattus norvegicus [23]): 0 mmHg |
| Cn1c(N)nc(-c2ccccc2)c(Br)c1=O | 1 | -7 | 2.8 | 2.3 | 1.4 | 1 | 2.1 | 2.2 | 2.5 | 0.9 | 2.8 | 5.52 | 1.3 | 1 | 1.7 | 1.2 | 2.2 | 2.5 | 1.3 | 1.1 | inhibition in vivo at 100 mg/kg (Rattus norvegicus [25]): 74%; inhibition in vivo at 25 mg/kg (Rattus norvegicus [26]): 36%; inhibition in vivo at 50 mg/kg (Rattus norvegicus [27]): 64%; MABP change (Rattus norvegicus [23]): -12 mmHg |
| NS(=O)(=O)c1cc2c(cc1Cl)NCNS2(=O)=O [HYDROCHLOROTHIAZIDE] | 1.7 |  | 2.5 | 2.4 | 2.2 | 1.9 | 2.4 | 1.5 | 2.4 | 2.3 | 2.7 | 7.18 | 2.1 | 1.6 | 1.5 | 2 | 1.7 | 2.6 | 1.6 | 1.2 | MABP change (Rattus norvegicus [28]): 2 mmHg; MABP change (Rattus norvegicus [29]): 0 mmHg |
| Nc1nc(O)cc(-c2ccccc2)n1 |  |  |  |  |  |  |  |  |  |  |  |  |  |  |  |  |  |  |  |  | Diuretic activity (Rattus norvegicus [30]): inactive; inhibition (Rattus norvegicus [31]): inactive |
